Experimental data: ChEMBL document CHEMBL1799943, “1-(5-Carboxyindol-1-yl)propan-2-one inhibitors of human cytosolic phospholipase A2α: effect of substituents in position 3 of the indole scaffold on inhibitory potency, metabolic stability, solubility, and bioavailability” (J Med Chem, 2010)

How the values were obtained:
[1] = Partition coefficient, log P of the compound by reverse phase HPLC analysis; assay type: physicochemical; conditions: octanol/water
Procedure, shortened: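 log P estimated from reversed-phase HPLC retention times of each compound's ketone form.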

[2] = Drug level in C57Bl6 mouse plasma at 10 mg/kg, po after 1 hr by HPLC analysis; assay type: ADME, organism-based; design: dose 10 mg/kg, route oral
[3] = Drug level in C57Bl6 mouse plasma at 10 mg/kg, po after 2 hrs by HPLC analysis; assay type: ADME, organism-based; design: dose 10 mg/kg, route oral
[4] = Metabolic stability in rat liver microsomes assessed as compound remaining after 30 mins by UV-reverse phase HPLC analysis; assay type: ADME, Microsome; conditions: read-out: Stability
[5] = Drug level in C57Bl6 mouse plasma at 100 mg/kg, po after 1 hr by HPLC analysis; assay type: ADME, organism-based; design: dose 100 mg/kg, route oral
Procedure, shortened: (§1)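 Male/female unspecified C57Bl6 mice (n = 3) got a single 100 mg/kg oral gavage dose as a suspension in 1% aqueous methylcellulose (8 μL/g). Blood was drawn at 1 and 2 h and centrifuged at 3000g for 20 min. Plasma was mixed with pH 7.4 PBS and acetonitrile, left 5 min at room temperature and spun at 2000g for 15 min. Supernatant went to reversed-phase C18 HPLC-UV for parent and alcohol metabolite.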

[6] = Drug level in C57Bl6 mouse plasma at 100 mg/kg, po after 2 hrs by HPLC analysis; assay type: ADME, organism-based; design: dose 100 mg/kg, route oral; procedure, shortened: as §1
[7] = test system: Intestine; assay: Drug level in C57Bl6 mouse intestine assessed per gut at 100 mg/kg, po after 2 hrs by HPLC analysis in presence of Helix pomatia beta-glucuronidase HP2; assay type: ADME, organism-based; design: dose 100 mg/kg, route oral; conditions: in vivo
[8] = test system: Intestine; assay: Drug level in C57Bl6 mouse intestine assessed as 3-(5-Carboxypentanoyl)-1-[2-hydroxy-3-(4-octylphenoxy)propyl]indole-5-carboxylic acid level assessed per gut at 100 mg/kg, po after 2 hrs by HPLC analysis in presence of Helix pomatia beta-glucuronidase HP2; assay type: ADME, organism-based; design: dose 100 mg/kg, route oral; conditions: in vivo
[9] = Drug level in rat plasma at 100 mg/kg, po after 4 hrs by HPLC analysis; assay type: ADME, organism-based; design: dose 100 mg/kg, route oral
[10] = test system: Plasma; assay: Drug level in C57Bl6 mouse plasma assessed as 3-(5-carboxypentanoyl)-1-(2-hydroxy-3-(4-octylphenoxy)propyl)-1H-indole-5-carboxylic acid at 100 mg/kg, po after 1 hr by HPLC analysis; assay type: ADME, organism-based; design: dose 100 mg/kg, route oral; conditions: in vivo; procedure, shortened: as §1
[11] = test system: Plasma; assay: Drug level in C57Bl6 mouse plasma assessed as 3-(5-carboxypentanoyl)-1-(2-hydroxy-3-(4-octylphenoxy)propyl)-1H-indole-5-carboxylic acid at 100 mg/kg, po after 2 hrs by HPLC analysis; assay type: ADME, organism-based; design: dose 100 mg/kg, route oral; conditions: in vivo; procedure, shortened: as §1
[12] = Drug level in C57Bl6 mouse bile at 100 mg/kg, po after 2 hrs by HPLC analysis; assay type: ADME, organism-based; design: dose 100 mg/kg, route oral; conditions: read-out: Drug uptake
Procedure, shortened: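 Mice (C57Bl6, n = 3) were dosed orally by gavage at 100 mg/kg in 1% methylcellulose and killed 2 h later for bile collection. For direct measurement, bile was diluted in pH 7.4 PBS with equal acetonitrile. Alternatively, bile in pH 5.5 PBS was digested with Helix pomatia β-glucuronidase HP-2 at 60 °C for 1 h, then acetonitrile was added. Both were centrifuged at 2000g and analysed by reversed-phase HPLC-UV.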

[13] = Drug level in C57Bl6 mouse intestine assessed per gut at 100 mg/kg, po after 2 hrs by HPLC analysis; assay type: ADME, organism-based; design: dose 100 mg/kg, route oral; conditions: read-out: Drug uptake
Procedure, shortened: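 Whole intestines were taken from C57Bl6 mice (n = 3) 2 h after 100 mg/kg oral gavage in 1% methylcellulose. Each was minced, homogenized at 0 °C in pH 7.4 PBS and extracted with acetonitrile. Pellet washes with PBS/acetonitrile 1:1 were pooled, made up to volume, centrifuged and filtered. Parent and alcohol metabolite per whole gut were quantified by reversed-phase HPLC-UV.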

[14] = Drug level in C57Bl6 mouse bile assessed as 3-(5-carboxypentanoyl)-1-(2-hydroxy-3-(4-octylphenoxy)propyl)-1H-indole-5-carboxylic acid at 100 mg/kg, po after 2 hrs by HPLC analysis; assay type: ADME, organism-based; design: dose 100 mg/kg, route oral; conditions: in vivo
[15] = Drug level in C57Bl6 mouse bile assessed as 3-(5-carboxypentanoyl)-1-(2-hydroxy-3-(4-octylphenoxy)propyl)-1H-indole-5-carboxylic acid at 100 mg/kg, po after 2 hrs by HPLC analysis in presence of Helix pomatia beta-glucuronidase HP2; assay type: ADME, organism-based; design: dose 100 mg/kg, route oral; conditions: in vivo
Procedure, shortened: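 C57Bl6 mice (n = 3) were gavaged once with 100 mg/kg suspended in 1% aqueous methylcellulose, and bile was taken at 2 h. Bile in PBS pH 5.5 was treated with Helix pomatia β-glucuronidase HP-2 at 60 °C for 1 h to cleave glucuronides. Acetonitrile was then added, samples were left 5 min, spun 2000g for 15 min, and analysed by reversed-phase HPLC-UV. Mean ± SD.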

[16] = test system: Intestine; assay: Drug level in C57Bl6 mouse intestine assessed as 3-(5-carboxypentanoyl)-1-(2-hydroxy-3-(4-octylphenoxy)propyl)-1H-indole-5-carboxylic acid per gut at 100 mg/kg, po after 2 hrs by HPLC analysis; assay type: ADME, organism-based; design: dose 100 mg/kg, route oral; conditions: in vivo
Procedure, shortened: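 Whole intestine removed 2 h after a single 100 mg/kg gavage (1% methylcellulose suspension) in C57Bl6 mice (n = 3). Tissue minced and homogenised in PBS pH 7.4 at 0 °C, then extracted with acetonitrile with repeated PBS/acetonitrile 1:1 washes, spun 2000g at 4 °C. Pooled extract made up to volume and analysed by reversed-phase HPLC-UV. Amount per gut, mean ± SD.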

Question: With `CCCCCCCCc1ccc(OCC(=O)Cn2cc(C(=O)CCC)c3cc(C(=O)O)ccc32)cc1` as the compound, how does the logP [1] read?
Answer: 6.7

Question: For `CCCCCCCCc1ccc(OCC(=O)Cn2cc(C(=O)CCC(=O)O)c3cc(C(=O)O)ccc32)cc1`, which logP [1] is on record?
Answer: 5.1

Question: Which concentration at 1 h [2] does the source give for `COc1ccc2c(c1)c(CC(=O)O)c(C)n2C(=O)c1ccc(Cl)cc1` [INDOMETHACIN] here?
Answer: 42000 ng/mL

Question: What about the concentration at 2 h [3] of the same compound?
Answer: 34000 ng/mL

Question: What does the source list for `CCCCCCCCc1ccc(OCC(=O)Cn2cc(C(=O)c3ccc(C(=O)O)cc3)c3cc(C(=O)O)ccc32)cc1`?
Answer: remaining at 0.5 h [4]: 87%; logP [1]: 5.6

Question: What does the source list for `CC(C)C(=O)c1cn(CC(=O)COc2ccc(Oc3ccccc3)cc2)c2ccc(C(=O)O)cc12`?
Answer: concentration at 1 h [5]: < 5000 ng/mL; concentration at 2 h [6]: < 1000 ng/mL; Drug uptake [7]: 404 µg; Drug uptake [8]: 875 µg

Question: For `CCCCCCCCCCCC(=O)c1c(C(=O)O)n(CCOc2ccc(CC(=O)O)cc2)c2ccccc12`, which concentration at 4 h [9] is on record?
Answer: 100 µg/mL

Question: With `CCCCCCCCc1ccc(OCC(=O)Cn2cc(CCCCCC)c3cc(C(=O)O)ccc32)cc1` as the compound, how does the remaining at 0.5 h [4] read?
Answer: 94%

Question: What about the logP [1] of the same compound?
Answer: > 7

Question: With `CCCCCCCCc1ccc(OCC(=O)Cn2cc(C(=O)c3ccccc3)c3cc(C(=O)O)ccc32)cc1` as the compound, how does the remaining at 0.5 h [4] read?
Answer: 95%

Question: What about the logP [1] of the same compound?
Answer: 6.9

Question: For `CCCCCCCCc1ccc(OCC(=O)Cn2cc(C(=O)CCCCC)c3cc(C(=O)O)ccc32)cc1`, which logP [1] is on record?
Answer: > 7

Question: For `CCCCCCCCc1ccc(OCC(=O)Cn2cc(CC)c3cc(C(=O)O)ccc32)cc1`, which remaining at 0.5 h [4] is on record?
Answer: 84%

Question: And the logP [1]?
Answer: > 7

Question: What does the source list for `CCCCCCCCc1ccc(OCC(=O)Cn2cc(C(=O)CCCCC(=O)O)c3cc(C(=O)O)ccc32)cc1`?
Answer: logP [1]: 5.3; concentration at 1 h [5]: < 200 ng/mL; concentration at 2 h [6]: < 200 ng/mL; Cp [10]: < 0.1 µg/mL; Cp [11]: < 0.1 µg/mL; concentration at 2 h [12]: 6000 ng/mL; concentration at 2 h [13]: 870 µg/mL

Question: For `CCCCCCCCc1ccc(OCC(=O)Cn2cc(C(=O)C(F)(F)F)c3cc(C(=O)O)ccc32)cc1`, which remaining at 0.5 h [4] is on record?
Answer: 87%

Question: What about the logP [1] of the same compound?
Answer: > 7

Question: Which remaining at 0.5 h [4] does the source give for `CCCCCCCCc1ccc(OCC(=O)Cn2cc(C(=O)c3cccc(C(=O)O)c3)c3cc(C(=O)O)ccc32)cc1` here?
Answer: 87%

Question: And the logP [1]?
Answer: 5.7

Question: With `CCCCCCCCc1ccc(OCC(=O)Cn2cc(C(=O)C(C)(C)C)c3cc(C(=O)O)ccc32)cc1` as the compound, how does the remaining at 0.5 h [4] read?
Answer: 93%

Question: What about the logP [1] of the same compound?
Answer: > 7

Question: With `CCCCCCCCc1ccc(OCC(=O)Cn2cc(-c3nc(C)no3)c3cc(C(=O)O)ccc32)cc1` as the compound, how does the remaining at 0.5 h [4] read?
Answer: 81%

Question: What about the logP [1] of the same compound?
Answer: 6.3

Question: For `O=C(O)CCCCC(=O)c1cn(CC(=O)COc2ccc(Oc3ccccc3)cc2)c2ccc(C(=O)O)cc12`, which remaining at 0.5 h [4] is on record?
Answer: 24%

Question: And the logP [1]?
Answer: 2.1

Question: Which results are given for `CCCCCCCCc1ccc(OCC(=O)Cn2cc(C(=O)CCCC(=O)O)c3cc(C(=O)O)ccc32)cc1`?
Answer: remaining at 0.5 h [4]: 95%; logP [1]: 5.2

Question: Which Drug uptake [14] does the source give for `CCCCCCCCc1ccc(OCC(O)Cn2cc(C(=O)CCCCC(=O)O)c3cc(C(=O)O)ccc32)cc1` (centres undefined) here?
Answer: < 1 µg/mL

Question: What about the Drug uptake [15] of the same compound?
Answer: 33 µg/mL

Question: What about the Drug uptake [16] of the same compound?
Answer: 14 µg/mL

Question: With `CCCCCCCCc1ccc(OCC(=O)Cn2cc(CCCC)c3cc(C(=O)O)ccc32)cc1` as the compound, how does the remaining at 0.5 h [4] read?
Answer: 82%

Question: What about the logP [1] of the same compound?
Answer: > 7

Question: Which remaining at 0.5 h [4] does the source give for `Cc1noc(-c2cn(CC(=O)COc3ccc(Oc4ccccc4)cc3)c3ccc(C(=O)O)cc23)n1` here?
Answer: 8%

Question: What about the logP [1] of the same compound?
Answer: 3.1
